How the values were obtained:
ABHD12 [1] = biological target: T1, ABHD12 (Homo sapiens, UniProt Q8N2K0); experiment: In situ treatment of THP-1 cells, competitive gel-based ABPP with JJH350 probe; type: cell-based; conditions: 1 μM, 4 h in situ
T1 sequence (Q8N2K0 1-398): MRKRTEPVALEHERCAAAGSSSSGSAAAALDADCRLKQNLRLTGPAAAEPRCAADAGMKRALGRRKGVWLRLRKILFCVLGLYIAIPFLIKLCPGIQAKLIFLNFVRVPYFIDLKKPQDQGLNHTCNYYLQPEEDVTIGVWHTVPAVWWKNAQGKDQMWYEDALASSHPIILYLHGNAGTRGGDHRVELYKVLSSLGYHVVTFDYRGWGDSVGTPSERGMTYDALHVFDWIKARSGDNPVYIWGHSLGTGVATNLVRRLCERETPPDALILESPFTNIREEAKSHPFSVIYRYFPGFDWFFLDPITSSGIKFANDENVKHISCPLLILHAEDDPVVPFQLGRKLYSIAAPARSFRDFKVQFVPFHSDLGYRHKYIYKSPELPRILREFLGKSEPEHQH
In short: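 Whole THP-1 cells exposed to test compound or DMSO for 4 h at 37 °C, 5% CO₂, then washed twice with ice-cold DPBS. Proteome (1 mg/mL) labelled with JJH350 (2 μM final, 45 min, 37 °C), clicked by CuAAC and resolved on gel. ABHD12 band intensity is expressed relative to the control-treated sample, set to 100%.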

THP-1 cells = experiment: Targeted LC-MS of; type: cell-based, human; conditions: DO264 0.001-1 μM, (S)-DO271 1 μM, 4 h
In short: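 THP-1 cells (6 million in 10 mL) incubated with test compound or DMSO for 4 h at 37 °C, 5% CO₂. Cells washed twice with ice-cold DPBS and stored at −80 °C, then analysed by targeted LC-MS metabolomics for lyso-PS and PS species.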

LCMV clone 13 = conditions: mouse, in vivo, ip, 30 mg/kg
mice = experiment: Two-week daily dosing, overt signs of toxicity; type: in vivo, mouse; conditions: adult mice, 30 mg/kg daily, p.o., two weeks
[2] = Measurement of drug concentration in brain and blood of mice; type: in vivo, mouse; conditions: 4 h, at 60 mg/kg (i.p.) approximated exposures observed with DO264
In short: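 Tissues harvested 4 h after dosing. Brain homogenised in 4 volumes of water per weight; cardiac-puncture blood quenched 1:4 in acetonitrile. Samples diluted 1000–2000-fold in 50% ACN and spiked into blank C57BL/6J brain homogenate or blood, alongside serially diluted calibration standards. After vortexing and centrifugation (4 °C, 15 min), supernatant diluted 5-fold in water and quantified by LC/MS/MS.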

ABHD12 [3] = biological target: T2, ABHD12 (Mus musculus, UniProt Q99LR1); experiment: Ex vivo gel-based competitive ABPP; type: in vivo; conditions: mice, 60 mg/kg, 4 h
T2 sequence (Q99LR1 1-398): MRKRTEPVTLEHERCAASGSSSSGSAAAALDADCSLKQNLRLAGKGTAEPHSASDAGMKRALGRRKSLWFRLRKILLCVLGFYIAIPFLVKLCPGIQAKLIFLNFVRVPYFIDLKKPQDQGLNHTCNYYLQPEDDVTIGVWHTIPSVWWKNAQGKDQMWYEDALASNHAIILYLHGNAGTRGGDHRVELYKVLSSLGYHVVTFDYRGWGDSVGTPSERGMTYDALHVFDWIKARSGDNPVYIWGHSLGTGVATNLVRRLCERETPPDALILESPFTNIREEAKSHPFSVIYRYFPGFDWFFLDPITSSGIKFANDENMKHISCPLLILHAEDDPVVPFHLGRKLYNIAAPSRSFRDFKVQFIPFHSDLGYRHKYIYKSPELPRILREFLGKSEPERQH

ABHD12 [4] = biological target: T2, ABHD12; experiment: Competitive gel-based ABPP with JJH350 probe in mouse brain membrane proteome; type: biochemical; conditions: for activity against ABHD12 (in words): gel-based competitive ABPP, mouse brain membrane proteome
ABHD12 [5] = biological target: T1, ABHD12; experiment: ABPP-SILAC; type: cell-based; conditions: 1 μM, 4 h, THP-1 cells
In short: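 Heavy- or light-labelled THP-1 cells (30 million) differentiated with PMA (150 ng/mL final) for 24 h, washed, then kept a further 24 h in fresh SILAC medium. Light cells treated with test compound and heavy cells with DMSO, 4 h at 37 °C. Sonicated whole-cell proteomes (2 mg/mL) labelled separately with FP-biotin 1 μM, 30 min, room temperature, then combined for quantitative MS.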

[6] = tested on: serine hydrolases in THP-1 cells; experiment: ABPP-SILAC; type: cell-based, human; conditions: 1 μM, 4 h, THP-1 cells
ABHD12 [7] = biological target: T2, ABHD12; experiment: Lyso-PS hydrolysis assay with membrane lysates of ABHD12-transfected cells; type: biochemical
In short: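 Membrane lysate of ABHD12-transfected cells in DPBS incubated with 17:1 lyso-PS (100 μM final) for 20 min at 37 °C. Quenched in 2:1 CHCl₃/MeOH with 15:0 FFA internal standard. Activity is the LC-MS 17:1 FFA/15:0 FFA peak-area ratio minus mock-transfected membrane activity. IC50 fitted as log(inhibitor) vs normalized response.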

ABHD12 [8] = biological target: T2, ABHD12; experiment: Competitive ABPP with FP-Rh probe, lysates of ABHD12-transfected cells; type: biochemical; conditions: hit compound tested at 10 μM
In short: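 Mouse ABHD12 expressed in HEK293F cells by PEI transfection (48 h, 37 °C, 5% CO₂). Membranes prepared by hypotonic lysis, sonication, 100,000 × g pelleting and a high-salt wash, then resuspended in DPBS. Lysate (1 mg/mL) pre-exposed to hit compound, then labelled with FP-Rh (1 μM final, 45 min, 37 °C). Gel band intensity is read relative to control (100%).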

ABHD12 [9] = biological target: T2, ABHD12; experiment: Covalent labelling of mouse brain ABHD12 visualized by CuAAC with Rh-N3; type: biochemical; conditions: 45 min, 37 °C

FC(F)(F)Oc1ccc(Oc2ccnc(N3CCC[C@H](NC(=S)Nc4cccnc4)C3)c2Cl)c(Cl)c1 [(S)-DO271, (S)-N-3-pyridyl-N’-(1-[3-chloro-4-{2-chloro-4-(trifluoromethoxy)phenoxy}pyridine-2-yl]piperidin-3-yl)thiourea]
ABHD12 activity in THP-1 cells by competitive gel-based ABPP (in words) (ABHD12 [1]): unaffected | lyso-PS content of THP-1 cells (THP-1 cells): did not alter | fraction of treated ABHD12(−/−) mice that died prior to sacrifice at day 10 (LCMV clone 13): 30-40% | overt signs of toxicity, such as weight loss or behavioral distress (mice): neither compound produced overt signs of toxicity | exposure compared with DO264 (in words) [2]: lower exposure | brain ABHD12 activity, ex vivo analysis with JJH350 probe (ABHD12 [3]): did not block | activity against ABHD12 (in words) (ABHD12 [4]): inactive | effect on ABHD12 activity (in words) (ABHD12 [5]): did not affect | effect on activity of other serine hydrolases [6]: did not affect

Cc1cnc(N2CCN(NC(=S)Nc3cccnc3)CC2)c(Cl)c1 [DO127, N-3-pyridyl-N’-[1-{3-chloro-5-(methyl)pyridin-2-yl}piperazine-4-yl]thiourea]
activity against ABHD12 (in words) (ABHD12 [4]): no activity

FC(F)(F)c1cnc(N2CCC(NC(=S)Nc3cccnc3)CC2)c(Cl)c1 [DO130, N-3-pyridyl-N’-[1-{3-chloro-5-(trifluoromethyl)pyridin-2-yl}piperidin-4-yl]thiourea]
IC50 (ABHD12 [7]): 1300 nM | activity in LC/MS-based lyso-PS hydrolysis secondary assay (ABHD12 [7]; hit compound tested at 10 μM): showed activity | activity in competitive ABPP secondary assay (FP-Rh probe) (ABHD12 [8]): showed activity

C#Cc1ccc(Oc2ccnc(N3CCC(NC(=S)Nc4cccnc4)CC3)c2Cl)c(Cl)c1 [DO274, N-3-pyridyl-N’-(1-[3-chloro-4-{2-chloro-4-(ethynyl)phenoxy}pyridine-2-yl]piperidin-4-yl)thiourea]
ABHD12 inhibitory activity (in words) (ABHD12 [7]): potent ABHD12 inhibitory activity | covalent modification of ABHD12 (ABHD12 [9]): did not show evidence of covalent modification

CN(C(=S)Nc1cccnc1)C1CCN(c2nccc(Oc3ccc(OC(F)(F)F)cc3Cl)c2Cl)CC1 [DO276, N-3-pyridyl-N’-methyl-N’-(1-[3-chloro-4-{2-chloro-4-(trifluoromethoxy)phenoxy}pyridine-2-yl]piperidin-4-yl)thiourea]
IC50 (ABHD12 [4]): 1100 nM

O=C(Nc1cccnc1)NC1CCN(c2nccc(Oc3ccc(OC(F)(F)F)cc3Cl)c2Cl)CC1 [DO277, N-3-pyridyl-N’-(1-[3-chloro-4-{2-chloro-4-(trifluoromethoxy)phenoxy}pyridine-2-yl]piperidin-4-yl)urea]
IC50 (ABHD12 [4]): 170 nM
